pIC50: −log10 of the molar value.
What was measured:
[1] = Drug level in ICR mouse brain at 5 mg/kg, iv after 4 hrs by HPLC/MS/MS analysis; format: ADME, organism-based; design: dose 5 mg/kg, route intravenous; conditions: read-out: Drug uptake
Nucleic Acid [2] = assay: Ratio of drug level in brain to plasma in ICR mouse at 5 mg/kg, iv after 6 hrs by HPLC/MS/MS analysis; format: ADME, organism-based; design: dose 5 mg/kg, route intravenous
Rattus norvegicus = assay: Antiinflammatory activity in Wistar albino rat assessed as inhibition of carrageenan-induced paw edema at 33.6 mg/kg, ig administered 1 hr before carrageenan challenge measured after 4 hrs post carrageenan challenge by plethysmometer; format: functional; conditions: po, route intragastric
Procedure, shortened: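 Male Wistar rats (140–160 g), three groups of eight; drug as 0.5% CMC suspension i.g., controls given CMC only. 1 h later, 0.1 ml of 0.1% carrageenan in 0.9% NaCl injected sub-plantar into right hind paw. Paw volume read by plethysmometer hourly to 6 h and at 24 h; inhibition % = (Vc − Vt)/Vc × 100 from mean volume increases; mean ± SEM.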

[3] = biological target: T1, Prostaglandin G/H synthase 2 (Homo sapiens, UniProt P35354); assay: Inhibition of COX2 in LPS-stimulated and PMA-treated human U937 cells assessed as PGE2 production after 15 mins by ELISA; format: cell-based, U-937
T1 sequence (P35354 whole entry): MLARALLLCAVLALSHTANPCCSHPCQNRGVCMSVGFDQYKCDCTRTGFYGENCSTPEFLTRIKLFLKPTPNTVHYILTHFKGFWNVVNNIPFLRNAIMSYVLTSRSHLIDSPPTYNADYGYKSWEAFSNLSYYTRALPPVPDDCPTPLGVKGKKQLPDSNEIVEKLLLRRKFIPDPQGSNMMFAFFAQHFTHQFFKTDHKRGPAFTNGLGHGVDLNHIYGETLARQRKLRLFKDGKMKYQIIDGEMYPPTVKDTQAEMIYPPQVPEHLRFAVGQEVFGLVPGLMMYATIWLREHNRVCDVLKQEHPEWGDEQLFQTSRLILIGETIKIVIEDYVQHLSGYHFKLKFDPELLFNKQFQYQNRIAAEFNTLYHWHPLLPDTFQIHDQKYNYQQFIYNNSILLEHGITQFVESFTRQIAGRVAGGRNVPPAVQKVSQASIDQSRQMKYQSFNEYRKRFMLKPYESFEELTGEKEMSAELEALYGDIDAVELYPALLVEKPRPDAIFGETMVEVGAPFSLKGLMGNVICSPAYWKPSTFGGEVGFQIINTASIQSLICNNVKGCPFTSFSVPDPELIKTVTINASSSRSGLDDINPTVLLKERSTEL

[4] = Apparent half life in ICR mouse at 5 mg/kg, iv; format: ADME, organism-based; design: dose 5 mg/kg, route intravenous; conditions: in vivo, read-out: t1/2(app) (converted)
[5] = Apparent volume of distribution in ICR mouse at 5 mg/kg, iv; format: ADME, organism-based; design: dose 5 mg/kg, route intravenous; conditions: in vivo, read-out: Vz
[6] = Clearance in ICR mouse at 5 mg/kg, iv; format: ADME, organism-based; design: dose 5 mg/kg, route intravenous; conditions: in vivo
[7] = Apparent half life in ICR mouse at 10 mg/kg, po; format: ADME, organism-based; design: dose 10 mg/kg, route oral; conditions: in vivo, read-out: t1/2(app) (converted)
Nucleic Acid [8] = assay: Ratio of drug level in brain to plasma in ICR mouse at 5 mg/kg, iv after 1 hr by HPLC/MS/MS analysis; format: ADME, organism-based; design: dose 5 mg/kg, route intravenous
Nucleic Acid [9] = assay: Ratio of drug level in brain to plasma in ICR mouse at 10 mg/kg, po after 0.083 hrs by HPLC/MS/MS analysis; format: ADME, organism-based; design: dose 10 mg/kg, route oral
Mus musculus = assay: Ratio of drug level in brain to plasma in ICR mouse at 5 mg/kg, iv
[10] = biological target: Prostaglandin G/H synthase 1 (Homo sapiens, UniProt P23219); assay: Ratio of ibuprofen IC50 to compound IC50 for human COX1 in HEL 92.1.7 cells

SMILES	concentration at 4 h [1]	BPR (Nucleic Acid [2])	inhibition in vivo at 33.6 mg/kg (Rattus norvegicus)	pIC50 [3]	half-life [4]	Vd [5]	clearance [6]	half-life [7]	BPR (Nucleic Acid [8])	BPR (Nucleic Acid [9])	BPR (Mus musculus)	Ratio IC50 [10]
CC(C)Cc1ccc([C@H](C)C(=O)O)cc1 [DEXIBUPROFEN]	41.5 ng/g	0.059 mL/g										
CC(C)Cc1ccc([C@H](CF)C(=O)O)cc1			41.3%	6.28	52.8 min	0.27 L/kg	3.5 mL/min/kg	45 min	0.041 mL/g	0.027 mL/g	0.031 mL/g	80
